Source: PubChem BioAssay (several laboratories)
Only some compounds are listed: those with a hit (about 2% of all), similar ones and a draw of the others.
eIF4H FP inh: inhibitors of RNA binding by human eIF4H. inhibition, % at 35 µM. 290,000 tested, 0.94% active. eIF4H fluorescence polarization binding assay;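 note: calls also rest on retests at 20 µM and on dose response follow-up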
PABP1 MLLE inh: inhibitors of microRNA-mediated deadenylation, human PABP1 MLLE binding; P11940; 360,000 tested, 0.36% active; GST-MLLE / FITC-PAM2 fluorescence polarization; inhibition, % at 20 µM; in the data active = inhibition above about 35%, passing the limit was not always enough
Target sequence (P11940 whole entry, looked up): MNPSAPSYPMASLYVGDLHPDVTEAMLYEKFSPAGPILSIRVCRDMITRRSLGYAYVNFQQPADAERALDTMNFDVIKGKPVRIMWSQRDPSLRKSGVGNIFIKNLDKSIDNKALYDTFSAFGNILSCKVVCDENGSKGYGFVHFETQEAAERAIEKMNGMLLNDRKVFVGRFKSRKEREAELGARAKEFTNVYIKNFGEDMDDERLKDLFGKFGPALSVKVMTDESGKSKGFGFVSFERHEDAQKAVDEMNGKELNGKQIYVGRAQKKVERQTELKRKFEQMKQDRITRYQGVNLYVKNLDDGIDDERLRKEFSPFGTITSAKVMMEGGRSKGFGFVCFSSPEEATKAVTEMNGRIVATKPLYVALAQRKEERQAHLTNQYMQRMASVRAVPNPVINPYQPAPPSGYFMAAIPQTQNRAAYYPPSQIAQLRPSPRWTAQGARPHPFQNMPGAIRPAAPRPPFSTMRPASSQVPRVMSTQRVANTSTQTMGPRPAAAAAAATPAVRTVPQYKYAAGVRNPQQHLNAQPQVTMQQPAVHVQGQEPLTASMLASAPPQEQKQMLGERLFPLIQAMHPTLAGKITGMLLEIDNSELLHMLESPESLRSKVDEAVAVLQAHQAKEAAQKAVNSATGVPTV
PABP FP inh: PABP-poly(A) binding inhibition; PABP-poly(A) RNA binding, fluorescence polarization; inhibition, % at 35 µM; 290,000 tested, 1% active; AID 2014;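 note: calls also rest on retests at 20 µM and on dose response follow-up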
DNA FID counter-1: displaces DNA intercalator in HCV helicase counter-screen. inhibition, % at 7.9 µM. 290,000 tested, 0.17% active. DNA fluorescent intercalator displacement, fluorescence. AID 1845; in the data active = inhibition above about 37%;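 note: higher means more ethidium bromide displaced from hairpin DNA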
core dimer inh: HCV core protein dimerization inhibition. AID 1899. 300,000 tested, 0.33% active. inhibition, % at 5 µM. TR-FRET GST/Flag-core106 dimerization, 1536-well;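 active = inhibition above the mean of all tested compounds plus 3 SD, set per screening campaign, cut at about 45% in these data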
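Material: GST/Flag-tagged HCV core106 proteins. Incubation: 4 h, 22.5 °C incubation. Read-out basis: inhibition (%) from 671 over 617 nm ratio. Measured by: TR-FRET, excitation 340 nm, emission 617 and 671 nm.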
NS3 helicase inh: inhibitors of Hepatitis C virus NS3 helicase; NS3 helicase DNA unwinding, Cy5 molecular beacon fluorescence; inhibition, % at 10.9 µM; 290,000 tested, 0.56% active; AID 1800;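 active = inhibition above the mean of all tested compounds plus 3 SD, set per campaign, cut at about 35% in these data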
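test system = hepatitis C virus NS3 helicase domain fragment enzyme | reagent = annealed dual-labelled DNA beacon duplex, ATP-started | times = 1 h at 25 °C | detection = Cy5 fluorescence, 0 and 60 min reads | read-out basis = percent inhibition from t60/t0 fluorescence ratio | control set = DMSO and thioflavine S | replication = one well per compound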
NS3 hel confirm: confirmation of Hepatitis C virus NS3 helicase inhibitors. inhibition, % at 10.9 µM. 1,600 tested, 31% active. shares compounds with NS3 helicase inh. NS3 helicase DNA unwinding, Cy5 molecular beacon fluorescence;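 active = inhibition above the mean of all tested compounds plus 3 SD, cutoff set per campaign, cut at about 36% in these data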
DNA FID counter-2: displaces DNA intercalator in HCV helicase counter-screen; inhibition, % at 7.9 µM; 1,600 tested, 4% active; DNA fluorescent intercalator displacement, fluorescence; shares compounds with NS3 helicase inh; in the data active = inhibition above about 37%;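 note: higher means more displacement of ethidium bromide from the DNA hairpin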
DNA FID DR: displaces fluorescent intercalator from DNA, HCV helicase counter-screen | shares compounds with NS3 helicase inh | fluorescent intercalator displacement from DNA, fluorescence | IC50, µM | 120 tested, under 10 active
Numbers stand for hits; - = inactive; ? = inconclusive; . = no result given. Unless noted, the rule behind the calls is not given here.

SMILES	eIF4H FP inh	PABP1 MLLE inh	PABP FP inh	DNA FID counter-1	core dimer inh	NS3 helicase inh	NS3 hel confirm	DNA FID counter-2	others
N=c1c(S(=O)(=O)c2ccc(Cl)cc2)cc2c(=O)n3ccccc3nc2n1Cc1ccco1	73	-	65	-	-	45	70	48
O=[N+]([O-])c1ccc(N2CCN(S(=O)(=O)c3ccc4ccccc4c3)CC2)cc1NCC1CCCO1 (stereo unspecified)	-	-	-	-	-	53	-	-
Cc1ccc(-c2nc(NCCCO)c3ccccc3n2)cc1	-	-	-	-	-	-	.	.
CSc1nc2nc(Cl)c(Cl)nc2[nH]1	.	-	.	.	.	.	.	.
CCn1c2ccccc2c2c3ncc4cccn4c3ccc21	?	-	?	-	-	43.7	-	49.6
Cc1ccc(C(=O)N(C)Cc2nc3ccccc3c(=O)[nH]2)cc1NC(=O)c1ccco1	.	-	.	.	.	.	.	.
Cc1cccc(NC(=O)CC2SC(=O)N(c3ccccc3)C2=O)c1 (stereo unspecified)	-	-	-	-	-	-	.	.
CCOc1ccc(NC(=O)CN(C)C(=O)c2cccnc2Sc2ccccc2Cl)cc1OCC	.	-	.	.	-	.	.	.
Cc1ccc(C(=O)c2c(C)oc3c2C(=O)C(=O)c2ccccc2-3)cc1	-	-	-	-	-	36	-	-
Cc1nc(Nc2ccc(S(N)(=O)=O)cc2)oc1C	-	-	-	-	-	81	-	-
C#CCOCCOCCOCCNc1nc(N2CCN(C(=O)[C@H](Cc3cc4ccccc4[nH]3)n3cc([C@@H](N)Cc4ccc(O)cc4)nn3)CC2)nc(N2CCN(C(=O)[C@H](Cc3cc4ccccc4[nH]3)n3cc([C@@H](N)CC(C)C)nn3)CC2)n1	-	.	-	.	.	.	.	.
CCC(C)(O)c1[nH]c2ccc(C(=O)OC)cc2c1C (stereo unspecified)	-	-	-	-	-	-	.	.
Cc1ccc(C(=O)C2=C(O)C(=O)N(Cc3ccccc3)C2c2cccnc2)o1 (stereo unspecified)	-	-	-	-	-	-	.	.
N#Cc1c(N2CCCCC2)nc(N)c2c(N)nc3c(c12)CC(CCl)O3 (stereo unspecified)	-	-	-	-	-	58.0	-	-
CSc1ccc(C2C(C(=O)c3ccco3)=C(O)C(=O)N2c2nnc(SC)s2)cc1 (stereo unspecified)	?	-	?	-	-	38.8	89.1	-	DNA FID DR=-
O=C(CCc1nc2ccccc2c(=O)[nH]1)OCC(=O)N1CCc2ccccc21	-	-	-	-	-	70	-	-
COc1ccc(-c2noc(CSc3nc4ccccc4c(=O)n3-c3ccccc3)n2)cc1OC	-	-	-	-	-	-	.	.
Cc1cccc(-n2ncc3c2CCCC3NC(=O)CCN2CCCO2)c1C (stereo unspecified)	-	-	-	-	-	-	.	.
CC(C)(C)c1ccc2cccc(F)c2n1	.	-	.	.	.	.	.	.
COc1cc(C(=O)N=c2sccn2C)c([N+](=O)[O-])cc1OC	-	-	-	-	.	-	.	.
CCCNc1c(F)c(F)c2c(C)c3ccccc3nc2c1F	100.8	-	46.1	-	-	41.0	-	-
CCCCCn1nc(C(=O)N(CC)c2c(N)n(CCCC)c(=O)[nH]c2=O)c2ccccc2c1=O	.	-	.	.	.	.	.	.
CCOC(=O)c1c(NS(C)(=O)=O)sc2c1CCC(C)C2 (stereo unspecified)	-	-	-	-	-	-	.	.
Cc1ccc(CSC2=Nc3ccccc3C3=NC(CCC(=O)NCc4ccco4)C(=O)N23)cc1 (stereo unspecified)	-	-	-	-	-	47	-	-
Cc1ccc(/C=C/C(=O)c2ccccc(=O)c2O)c(C)c1	-	-	-	-	-	37.5	77.1	-	DNA FID DR=-
O=C(NNS(=O)(=O)c1ccccc1)c1cc2cc3ccccc3nc2s1	-	-	-	-	-	-	.	.
CN(C)c1ccc(NC(=O)C2C3C=CC(C3)C2C(=O)O)cc1 (stereo unspecified)	-	-	-	-	.	56	-	-
Cc1nn(-c2ccccc2)c2c1C1(C(=O)N(C)c3ccccc31)C(C#N)=C(N)O2 (stereo unspecified)	-	-	-	-	-	42.0	-	-
